Screens as filed in PubChem BioAssay.
TRPC4 potent: TRPC4 (mouse) allosteric potentiation; Q9QUQ5; HEK293 TRPC4beta/mu-opioid, DAMGO EC20, Fluo-4 Ca2+ flux; stronger effect = higher value; B-score at 10 µM; 310,000 tested, 0.42% active; AID 2227;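 active means B-score of calcium response area above 5 SD of library B-scores, with initial fluorescence ratio within 5 SD of library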;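 further: B-score of integrated fluorescence ratio over time as area under calcium response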
TRPC4 inh: TRPC4 (mouse) channel inhibition; B-score at 10 µM; AID 2247; 300,000 tested, 0.39% active; HEK293 TRPC4beta/mu-opioid, DAMGO-evoked Fluo4 calcium flux; stronger effect = lower value; Q9QUQ5;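 active means B-score over 3 SD under the library average, no early fluorescence shift, positive overall ratio signal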
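System: stable TRPC4beta/mu-opioid receptor HEK293 cells; Dosing: single-point compound dosing; Measured by: Fluo4 Ca2+ flux fluorescence; Read-out basis: per-well B score of integrated baseline-normalized Fluo4 ratio.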
TRPC6 act: activators of mouse TRPC6 channel; HEK293-TRPC6 membrane potential dye fluorescence; stronger effect = higher value; 310,000 tested, 0.13% active; B-score at 10 µM; AID 2550;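 active means B-score of the integrated fluorescence ratio above library mean plus 3 SD, and starting fluorescence ratio within library mean plus 5 SD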;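 further: higher score means more depolarization so channel activation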
TRPC4 act: TRPC4 (mouse) channel activation | 310,000 tested, 0.49% active | HEK293 TRPC4beta/mu-opioid, Fluo4 calcium fluorescence; stronger effect = higher value | B-score at 10 µM | AID 2237;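 active means B-score above 5 SD of library B-scores, and initial fluorescence ratio not above library mean plus 5 SD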;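 further: positive B-score marks a calcium rise read as TRPC4 activation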
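Material: TRPC4beta and mu-opioid receptor HEK293 stable cells | Incubation: 45 min room-temperature Fluo4 loading, 110 s read | Detection: Kinetic Fluo4 calcium fluorescence | Measure: Integrated baseline-normalised fluorescence ratio, converted to per-well B score | Benchmarks: Low control buffer alone, high control maximal DAMGO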
TRPC6 inh: blocks the mouse TRPC6 cation channel. Q61143. HEK293-TRPC6, membrane potential dye, ACh-evoked depolarization; stronger effect = lower value. B-score at 10 µM. 310,000 tested, 1.1% active;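 active means B-score under library mean minus 3 SD, initial fluorescence not abnormally high, positive integrated signal ratio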;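 further: B-score derived from integrated fluorescence ratio over the kinetic read; more negative B-score means stronger inhibition of depolarization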
TRPC4 sel inh 2: second check of whether TRPC6 inhibitors also affect mouse TRPC4; shares compounds with TRPC6 inh; HEK293 TRPC4/MOR, membrane potential dye fluorescence; channel activated by saturating DAMGO dose; inhibition, % at 10 µM; 920 tested, 42% active; AID 2776;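 active means compounds whose fluorescence signal differed from control wells by over 3 SD, either direction, in both duplicate plates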
TRPC4 spec: selectivity of TRPC6 inhibitors: effect on mouse TRPC4; shares compounds with TRPC6 inh; HEK293 TRPC4/mu-opioid, membrane potential fluorescence; activity change, negative = inhibition, % at 10 µM; 920 tested, 61% active; AID 2777;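 active means rise or fall in signal beyond 3 SD of buffer-only wells in both replicate plates, either sign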;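 further: integrated kinetic ratio of fluorescence range over baseline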
HEK293 MPD ctr 2-1: second check of TRPC6 inhibitor effects in parental HEK293 cells | shares compounds with TRPC6 inh | parental HEK293 membrane potential dye fluorescence; maximal acetylcholine challenge after compound addition | signal change vs control, % at 10 µM | 920 tested, 31% active | AID 2779;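 active means membrane potential signal moving either way by over 3 SD of the maximum-effect control, in both duplicate plates, meaning non-specific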
HEK293 MPD ctr-1: parental HEK293 nonspecific activity of TRPC6 inhibitors; shares compounds with TRPC6 inh; parental HEK293 membrane potential dye fluorescence; membrane potential signal change, % at 10 µM; 920 tested, 60% active;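 active means membrane potential signal shifting up or down by more than 3 SD of buffer-only wells, on both duplicate plates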
HEK293 MPD ctr-2: checks TRPC6 modulator effects in parental HEK293 cells | shares compounds with TRPC6 inh | 2,400 tested, 51% active | membrane potential signal change, % at 10 µM | membrane potential dye fluorescence | AID 488924;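 active means membrane potential signal moves up or down beyond 5 SD from buffer-only wells, on both duplicate plates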
HEK293 MPD ctr 2-2: parental HEK293 nonspecific activity of TRPC6 modulators, second screen. membrane potential dye fluorescence; after compound, maximal acetylcholine stimulation. AID 488926. inhibition, % at 10 µM. 2,400 tested, 14% active. shares compounds with TRPC6 inh;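 active means membrane potential signal drops by more than 5 SD from the mean control signal, in both duplicate plates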;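 further: plate controls were acetylcholine ECmax control wells for no effect and buffer only wells for full effect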
TRPC4/MOR mod: tests whether TRPC6 modulators also affect mouse TRPC4. shares compounds with TRPC6 inh. HEK293 TRPC4/mu-opioid, membrane potential fluorescence. percent change from control (negative = decrease, positive = increase), % at 10 µM. 2,400 tested, 69% active. AID 488927;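 active means membrane potential signal moved up or down beyond 5 SD of buffer control wells, in both duplicate plates, actives on both sides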;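 further: plate controls were assay buffer wells for no effect and DAMGO maximal-effect wells for full effect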
TRPC4 ctr inh 2: second selectivity test of TRPC6 modulators against mouse TRPC4; HEK293 TRPC4/mu-opioid, membrane potential dye fluorescence; stimulated with maximal-effect DAMGO; inhibition, % at 10 µM; 2,400 tested, 55% active; shares compounds with TRPC6 inh;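 active means drop in membrane potential signal beyond 5 SD of the control wells in both duplicate plates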;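 further: TRPC4 counter screen for TRPC6 hits run under conditions tuned for TRPC6 not TRPC4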
TRPC6 block conf: mouse TRPC6 inhibitor confirmation. AID 488960. 3,300 tested, 43% active. HEK293-TRPC6, membrane potential dye, ACh-evoked depolarization. inhibition, % at 10 µM. shares compounds with TRPC6 inh;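 active means fluorescence ratio falls more than 5 SD below the full-stimulation control mean, in both duplicate runs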;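 further: integrated fluorescence ratio of peak minus minimum over baseline after agonist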
TRPC6 act confirm: confirmation of mouse TRPC6 activators | shares compounds with TRPC6 inh | HEK293-TRPC6 membrane potential dye fluorescence, FDSS | activation, % at 10 µM | 2,800 tested, 11% active | AID 488961;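 active means ratio signal rise beyond 5 SD above unstimulated control wells' mean, seen in both duplicate runs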;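 further: plate controls were buffer EC0 wells for no effect and acetylcholine ECmax response for full effect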
* = called active by the depositor. Most compounds without a hit are left out; they make up all but 2.3% or so of the library.

How did COc1ccc(S(=O)(=O)Nc2noc3ccccc23)cc1 do in these assays?
TRPC4 potent: inactive; TRPC4 inh: inactive; TRPC6 act: inactive; TRPC4 act: inactive; TRPC6 inh: -6.7*; TRPC4 sel inh 2: inactive; TRPC4 spec: inactive; HEK293 MPD ctr 2-1: inactive; HEK293 MPD ctr-1: inactive; TRPC6 block conf: inactive; TRPC6 act confirm: inactive

Results for COc1ccc2oc(C(=O)N(Cc3ccco3)Cc3cccs3)c(C)c2c1 ?
TRPC4 potent: inactive; TRPC4 inh: inactive; TRPC6 act: inactive; TRPC4 act: inactive; TRPC6 inh: inactive

What do the screens show for `COc1ccc(CCNC(=O)c2noc(C)c2[N+](=O)[O-])cc1OC`?
TRPC4 potent: inactive; TRPC4 inh: inactive; TRPC6 act: inactive; TRPC4 act: inactive; TRPC6 inh: inactive

Results for Cc1ccc(C)c(NC(=O)CS(=O)(=O)c2cccc3nsnc23)c1 ?
TRPC4 potent: inactive; TRPC4 inh: inactive; TRPC6 act: inactive; TRPC4 act: inactive; TRPC6 inh: inactive

Results for Cc1cc(OCC(=O)NC2CCN(Cc3ccccc3)CC2)c2c(C)cc(=O)oc2c1 ?
TRPC4 potent: inactive; TRPC4 inh: inactive; TRPC6 act: inactive; TRPC4 act: inactive; TRPC6 inh: -6.1*; HEK293 MPD ctr-2: -82%*; HEK293 MPD ctr 2-2: inactive; TRPC4/MOR mod: -26%*; TRPC4 ctr inh 2: inactive; TRPC6 block conf: inactive; TRPC6 act confirm: inactive

Results for Cc1cc(C)c(OCC(=O)OCC(=O)N2c3ccccc3CC2C)c(C)c1 (stereo not given) ?
TRPC4 potent: inactive; TRPC4 inh: inactive; TRPC6 act: inactive; TRPC4 act: inactive; TRPC6 inh: inactive

What do the screens show for `CC(C)(C)c1ccc(OCCCCCCN2CCNCC2)cc1`?
TRPC4 potent: inactive; TRPC4 inh: inactive; TRPC6 act: inactive; TRPC4 act: inactive; TRPC6 inh: -7.7*; TRPC4 sel inh 2: 52%*; TRPC4 spec: -0.1%*; HEK293 MPD ctr 2-1: inactive; HEK293 MPD ctr-1: 2.7%*; TRPC6 block conf: 61%*; TRPC6 act confirm: inactive
